Numbered stars: 1 amine (or outer) side, 2 acyl side, 3 side chain; on linkers, the order of the positions; unused ones are H or OH. Bridge positions count the residues as written; N and C are the ends. Square brackets hold non-standard residues; d marks the D form. Peptide text beside a SMILES is read from it. ξ: configuration not given here. ξβ3hPhg = O=C(CC(N[*:1])c1ccccc1)[*:2]; ξPhg = NC(C(=O)O)c1ccccc1; βAla = NCCC(=O)O
Biological target: hEGFR (Homo sapiens, UniProt P00533)
Test: Binding kinetics analysis by surface plasmon resonance
Conditions: KD compared with 2D and 18D

Sequence of hEGFR (P00533 25-1210): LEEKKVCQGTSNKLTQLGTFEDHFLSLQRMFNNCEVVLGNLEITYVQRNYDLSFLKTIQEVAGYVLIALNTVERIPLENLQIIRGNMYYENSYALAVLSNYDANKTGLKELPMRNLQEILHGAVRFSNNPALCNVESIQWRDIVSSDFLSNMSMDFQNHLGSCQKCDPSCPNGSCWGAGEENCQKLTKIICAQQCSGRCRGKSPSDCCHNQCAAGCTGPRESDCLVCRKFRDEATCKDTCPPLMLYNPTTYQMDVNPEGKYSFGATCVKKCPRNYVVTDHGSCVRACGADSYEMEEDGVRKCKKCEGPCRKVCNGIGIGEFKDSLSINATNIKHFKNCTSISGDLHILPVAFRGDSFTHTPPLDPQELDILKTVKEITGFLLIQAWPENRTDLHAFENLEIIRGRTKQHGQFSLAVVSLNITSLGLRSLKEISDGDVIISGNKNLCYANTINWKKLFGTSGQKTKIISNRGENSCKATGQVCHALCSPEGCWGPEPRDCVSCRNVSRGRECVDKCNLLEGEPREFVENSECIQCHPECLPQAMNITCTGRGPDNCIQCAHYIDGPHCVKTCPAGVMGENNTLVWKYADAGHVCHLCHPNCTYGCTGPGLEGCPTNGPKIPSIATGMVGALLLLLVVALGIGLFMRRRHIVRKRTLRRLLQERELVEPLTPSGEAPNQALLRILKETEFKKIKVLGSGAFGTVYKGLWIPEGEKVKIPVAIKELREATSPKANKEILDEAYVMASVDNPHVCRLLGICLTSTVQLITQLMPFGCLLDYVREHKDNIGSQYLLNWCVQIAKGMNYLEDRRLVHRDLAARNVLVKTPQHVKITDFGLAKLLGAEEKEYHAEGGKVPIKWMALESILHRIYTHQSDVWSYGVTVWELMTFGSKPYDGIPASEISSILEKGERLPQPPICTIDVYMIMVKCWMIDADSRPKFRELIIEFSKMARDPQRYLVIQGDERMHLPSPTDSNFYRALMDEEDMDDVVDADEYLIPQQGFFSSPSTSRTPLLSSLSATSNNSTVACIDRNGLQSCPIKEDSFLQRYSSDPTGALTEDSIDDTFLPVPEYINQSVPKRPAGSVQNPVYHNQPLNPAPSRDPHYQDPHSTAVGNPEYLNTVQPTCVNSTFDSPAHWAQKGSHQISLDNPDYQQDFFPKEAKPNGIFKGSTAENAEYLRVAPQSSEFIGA

fold stronger binding affinity in comparison with 2D and 18D | SMILES
approximately 10 fold | CC(C)C[C@@H]1NC(=O)CC(c2ccccc2)NC(=O)[C@H](CC(C)C)NC(=O)[C@H](Cc2ccc(O)cc2)NC(=O)CSC[C@@H](C(=O)NCC(N)=O)NC(=O)[C@H](Cc2ccc(O)cc2)NC(=O)[C@H](CC(C)C)NC(=O)[C@H](Cc2ccc(O)cc2)NC(=O)[C@H](CCCNC(=N)N)NC(=O)[C@H](CC(N)=O)NC(=O)[C@@H]2CCCN2C(=O)CC(c2ccccc2)NC(=O)[C@H](CCCNC(=N)N)NC(=O)[C@H](CCCNC(=N)N)NC(=O)CC(c2ccccc2)NC(=O)[C@H](Cc2ccc(O)cc2)NC1=O (stereo partly drawn) [L2β, ^AcYL^βXLY^βXRR^βXPNRYLYCG-NH2] ({CH2CO}-YL[ξβ3hPhg]LY[ξβ3hPhg]RR[ξβ3hPhg]PNRYLYCG-NH2; thioether N-16)
approximately 10 fold | CC(C)[C@@H]1NC(=O)[C@H](CCCNC(=N)N)NC(=O)[C@H](Cc2ccc(O)cc2)NC(=O)[C@H](C(C)C)NC(=O)[C@H](C(C)C)NC(=O)[C@H](CCCNC(=N)N)NC(=O)[C@H](CC(=O)O)NC(=O)[C@H](CC(=O)O)NC(=O)CCNC(=O)[C@H](Cc2ccc(O)cc2)NC(=O)[C@H](Cc2ccc(O)cc2)NC(=O)[C@H](Cc2ccccc2)NC(=O)[C@@H](Cc2ccc(O)cc2)NC(=O)CSC[C@@H](C(=O)NCC(N)=O)NC(=O)CC(c2ccccc2)NC1=O (stereo partly drawn) [D4β] ({CH2CO}-[dY]FYY[βAla]DDRVVYRV[ξβ3hPhg]CG-NH2; thioether N-15)

Tested on: not listed separately
Test: Serum stability assay
Assay type: in vitro ADME
Conditions: human serum, 37 °C; mutant vs parent L2β or D4β
In short: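 Test peptides (parents plus Ala, backbone-shortening and sidechain-deletion mutants) incubated in human serum at 37 °C for up to 72 h. Percentage of remaining peptide over time estimated by LC/MS, and half-life (t1/2) derived from the decay.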

SMILES | fold lower t1/2 than the parent peptide
CC(C)[C@@H]1NC(=O)[C@H](CCCNC(=N)N)NC(=O)[C@H](Cc2ccc(O)cc2)NC(=O)[C@H](C(C)C)NC(=O)[C@H](C(C)C)NC(=O)[C@H](CCCNC(=N)N)NC(=O)[C@H](CC(=O)O)NC(=O)[C@H](CC(=O)O)NC(=O)CCNC(=O)[C@H](Cc2ccc(O)cc2)NC(=O)[C@H](Cc2ccc(O)cc2)NC(=O)[C@H](Cc2ccccc2)NC(=O)[C@@H](Cc2ccc(O)cc2)NC(=O)CSC[C@@H](C(=O)NCC(N)=O)NC(=O)[C@H](C)NC1=O [D4A.2] ({CH2CO}-[dY]FYY[βAla]DDRVVYRVACG-NH2; thioether N-15) | 2.6 fold
CC(C)[C@@H]1NC(=O)[C@H](CCCNC(=N)N)NC(=O)[C@H](Cc2ccc(O)cc2)NC(=O)[C@H](C(C)C)NC(=O)[C@H](C(C)C)NC(=O)[C@H](CCCNC(=N)N)NC(=O)[C@H](CC(=O)O)NC(=O)[C@H](CC(=O)O)NC(=O)[C@H](C)NC(=O)[C@H](Cc2ccc(O)cc2)NC(=O)[C@H](Cc2ccc(O)cc2)NC(=O)[C@H](Cc2ccccc2)NC(=O)[C@@H](Cc2ccc(O)cc2)NC(=O)CSC[C@@H](C(=O)NCC(N)=O)NC(=O)CC(c2ccccc2)NC1=O (stereo partly drawn) [D4A.1] ({CH2CO}-[dY]FYYADDRVVYRV[ξβ3hPhg]CG-NH2; thioether N-15) | 26 fold
CC(C)[C@@H]1NC(=O)[C@H](CCCNC(=N)N)NC(=O)[C@H](Cc2ccc(O)cc2)NC(=O)[C@H](C(C)C)NC(=O)[C@H](C(C)C)NC(=O)[C@H](CCCNC(=N)N)NC(=O)[C@H](CC(=O)O)NC(=O)[C@H](CC(=O)O)NC(=O)CNC(=O)[C@H](Cc2ccc(O)cc2)NC(=O)[C@H](Cc2ccc(O)cc2)NC(=O)[C@H](Cc2ccccc2)NC(=O)[C@@H](Cc2ccc(O)cc2)NC(=O)CSC[C@@H](C(=O)NCC(N)=O)NC(=O)CC(c2ccccc2)NC1=O (stereo partly drawn) [D4α.1] ({CH2CO}-[dY]FYYGDDRVVYRV[ξβ3hPhg]CG-NH2; thioether N-15) | 2 fold
CC(C)C[C@@H]1NC(=O)[C@H](C)NC(=O)[C@H](CC(C)C)NC(=O)[C@H](Cc2ccc(O)cc2)NC(=O)CSC[C@@H](C(=O)NCC(N)=O)NC(=O)[C@H](Cc2ccc(O)cc2)NC(=O)[C@H](CC(C)C)NC(=O)[C@H](Cc2ccc(O)cc2)NC(=O)[C@H](CCCNC(=N)N)NC(=O)[C@H](CC(N)=O)NC(=O)[C@@H]2CCCN2C(=O)[C@H](C)NC(=O)[C@H](CCCNC(=N)N)NC(=O)[C@H](CCCNC(=N)N)NC(=O)[C@H](C)NC(=O)[C@H](Cc2ccc(O)cc2)NC1=O [L2A] ({CH2CO}-YLALYARRAPNRYLYCG-NH2; thioether N-16) | approximately 10 fold

Biological target: hEGF–hEGFR interaction (Homo sapiens, UniProt P00533)
Sequence (P00533 25-645 limits assumed): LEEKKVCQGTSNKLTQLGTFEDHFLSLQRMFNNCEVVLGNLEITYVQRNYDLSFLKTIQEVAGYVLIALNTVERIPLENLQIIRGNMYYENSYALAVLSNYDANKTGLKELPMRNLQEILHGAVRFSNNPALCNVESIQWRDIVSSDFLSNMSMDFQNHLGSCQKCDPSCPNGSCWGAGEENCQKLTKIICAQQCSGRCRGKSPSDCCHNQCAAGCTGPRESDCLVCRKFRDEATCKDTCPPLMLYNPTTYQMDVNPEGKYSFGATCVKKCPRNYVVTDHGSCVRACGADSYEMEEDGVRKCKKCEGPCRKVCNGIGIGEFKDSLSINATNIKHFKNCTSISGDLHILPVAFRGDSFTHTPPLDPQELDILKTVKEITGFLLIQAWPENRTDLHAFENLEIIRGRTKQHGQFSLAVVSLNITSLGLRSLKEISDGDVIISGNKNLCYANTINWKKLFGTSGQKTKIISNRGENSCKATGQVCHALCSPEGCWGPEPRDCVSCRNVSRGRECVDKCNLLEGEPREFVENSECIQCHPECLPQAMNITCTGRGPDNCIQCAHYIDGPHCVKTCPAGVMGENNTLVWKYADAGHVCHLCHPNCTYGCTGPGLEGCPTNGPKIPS
Test: hEGFR inhibition assay using AlphaLISA
Assay type: biochemical
Conditions: not given

PPI inhibitory activity against hEGF–hEGFR interaction (in words) | SMILES
complete loss of the activity | CC(C)[C@@H]1NC(=O)[C@H](CCCNC(=N)N)NC(=O)[C@H](Cc2ccc(O)cc2)NC(=O)[C@H](C(C)C)NC(=O)[C@H](C(C)C)NC(=O)[C@H](CCCNC(=N)N)NC(=O)[C@H](CC(=O)O)NC(=O)[C@H](CC(=O)O)NC(=O)CNC(=O)[C@H](Cc2ccc(O)cc2)NC(=O)[C@H](Cc2ccc(O)cc2)NC(=O)[C@H](Cc2ccccc2)NC(=O)[C@@H](Cc2ccc(O)cc2)NC(=O)CSC[C@@H](C(=O)NCC(N)=O)NC(=O)C(c2ccccc2)NC1=O (stereo partly drawn) [D4α, ^AcyFYYGDDRVVYRVXCG-NH2] ({CH2CO}-[dY]FYYGDDRVVYRV[ξPhg]CG-NH2; thioether N-15)
no inhibitory activity | CC(C)C[C@H](NC(=O)CNC(=O)[C@H](CCCNC(=N)N)NC(=O)CC(NC(=O)[C@@H]1CSCC(=O)N[C@H](Cc2ccc(O)cc2)C(=O)N[C@@H](C(C)C)C(=O)N[C@@H](Cc2ccc(O)cc2)C(=O)N1)c1ccccc1)C(=O)N[C@@H](CC(=O)O)C(=O)N1CCC[C@H]1C(=O)N[C@@H](CCCNC(=N)N)C(=O)N[C@@H](CC(C)C)C(=O)N[C@@H](CO)C(=O)N[C@@H](CCCNC(=N)N)C(=O)N[C@@H](Cc1ccccc1)C(=O)N[C@@H](CO)C(=O)NCC(N)=O (stereo partly drawn) [D2β, ^AcyVYC^βXRGLDPRLSRFSG-NH2] ({CH2CO}-[dY]VYC[ξβ3hPhg]RGLDPRLSRFSG-NH2; thioether N-4)
complete loss of the activity | CC(C)[C@@H]1NC(=O)[C@H](CCCNC(=N)N)NC(=O)[C@H](Cc2ccc(O)cc2)NC(=O)[C@H](C(C)C)NC(=O)[C@H](C(C)C)NC(=O)[C@H](CCCNC(=N)N)NC(=O)[C@H](CC(=O)O)NC(=O)[C@H](CC(=O)O)NC(=O)[C@H](C)NC(=O)[C@H](Cc2ccc(O)cc2)NC(=O)[C@H](Cc2ccc(O)cc2)NC(=O)[C@H](Cc2ccccc2)NC(=O)[C@@H](Cc2ccc(O)cc2)NC(=O)CSC[C@@H](C(=O)NCC(N)=O)NC(=O)[C@H](C)NC1=O [D4A] ({CH2CO}-[dY]FYYADDRVVYRVACG-NH2; thioether N-15)

Same assay, conditions: mutant vs parent L2β, D3β or D4β

fold increase of IC50 compared to the parent peptide | SMILES
2.2 fold | CC(C)[C@@H]1NC(=O)[C@H](CCCNC(=N)N)NC(=O)[C@H](Cc2ccc(O)cc2)NC(=O)[C@H](C(C)C)NC(=O)[C@H](C(C)C)NC(=O)[C@H](CCCNC(=N)N)NC(=O)[C@H](CC(=O)O)NC(=O)[C@H](CC(=O)O)NC(=O)CCNC(=O)[C@H](Cc2ccc(O)cc2)NC(=O)[C@H](Cc2ccc(O)cc2)NC(=O)[C@H](Cc2ccccc2)NC(=O)[C@@H](Cc2ccc(O)cc2)NC(=O)CSC[C@@H](C(=O)NCC(N)=O)NC(=O)CCNC1=O [D4βG] ({CH2CO}-[dY]FYY[βAla]DDRVVYRV[βAla]CG-NH2; thioether N-15)
1270 fold | CC(C)C[C@@H]1NC(=O)CC(c2ccccc2)NC(=O)[C@H](CC(C)C)NC(=O)[C@H](Cc2ccc(O)cc2)NC(=O)CSC[C@@H](C(=O)NCC(N)=O)NC(=O)[C@H](Cc2ccc(O)cc2)NC(=O)[C@H](CC(C)C)NC(=O)[C@H](Cc2ccc(O)cc2)NC(=O)[C@H](CCCNC(=N)N)NC(=O)[C@H](CC(N)=O)NC(=O)[C@@H]2CCCN2C(=O)CC(c2ccccc2)NC(=O)[C@H](CCCNC(=N)N)NC(=O)[C@H](CCCNC(=N)N)NC(=O)CCNC(=O)[C@H](Cc2ccc(O)cc2)NC1=O (stereo partly drawn) [L2βG.2, ^AcYL^βXLY^βGRR^βXPNRYLYCG-NH2] ({CH2CO}-YL[ξβ3hPhg]LY[βAla]RR[ξβ3hPhg]PNRYLYCG-NH2; thioether N-16)
460 fold | CC(C)C[C@@H]1NC(=O)CC(c2ccccc2)NC(=O)[C@H](CC(C)C)NC(=O)[C@H](Cc2ccc(O)cc2)NC(=O)CSC[C@@H](C(=O)NCC(N)=O)NC(=O)[C@H](Cc2ccc(O)cc2)NC(=O)[C@H](CC(C)C)NC(=O)[C@H](Cc2ccc(O)cc2)NC(=O)[C@H](CCCNC(=N)N)NC(=O)[C@H](CC(N)=O)NC(=O)[C@@H]2CCCN2C(=O)CC(c2ccccc2)NC(=O)[C@H](CCCNC(=N)N)NC(=O)[C@H](CCCNC(=N)N)NC(=O)C(c2ccccc2)NC(=O)[C@H](Cc2ccc(O)cc2)NC1=O (stereo partly drawn) [L2α.2, ^AcYL^βXLYXRR^βXPNRYLYCG-NH2] ({CH2CO}-YL[ξβ3hPhg]LY[ξPhg]RR[ξβ3hPhg]PNRYLYCG-NH2; thioether N-16)

— article PMC9563295 (Journal of the American Chemical Society, 2022)
